Measured values: ChEMBL document CHEMBL2413018, “Nonclassical antifolates, part 4. 5-(2-aminothiazol-4-yl)-4-phenyl-4H-1,2,4-triazole-3-thiols as a new class of DHFR inhibitors: synthesis, biological evaluation and molecular modeling study” (Eur J Med Chem, 2013)
Converted amounts (≈) assume the structure as drawn.

Experiments:
[1] = test system: A549; test: Cytotoxicity against human A549 cells after 48 hrs by MTT assay; type: functional; settings: A549, 48 h, read-out: LC50 (the source's name)
Method in brief: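 A549 cells grown in DMEM with 1% antibiotic-antimycotic and 1% L-glutamine at 37 °C, 5% CO2, seeded at 10 x 10^3 cells/well for 24 h. Exposed in serum-free medium to 0.78–100 µM for 48 h, then MTT added for 4 h and dissolved overnight in 10% SDS.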

[2] = test system: Pseudomonas aeruginosa; test: Antibacterial activity against Pseudomonas aeruginosa at 200 ug/disc after 24 hrs by agar disc-diffusion method; type: functional; settings: for zone of inhibition at 200 µg/disc: read-out: DIZ
Method in brief: (§1)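 Disc diffusion on Müller-Hinton agar. 8 mm filter-paper discs carried test solution in DMSO at 200 µg/disc and were placed on agar pre-inoculated with each bacterium. Incubated at 37 °C; inhibition zone diameter measured after 24 h. DMSO solvent control.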

[3] = test system: Candida albicans; test: Antifungal activity against Candida albicans at 200 ug/disc after 48 hrs by agar disc-diffusion method; type: functional; settings: read-out: DIZ
Method in brief: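 Disc diffusion for Candida albicans on Müller-Hinton agar. 8 mm discs loaded at 200 µg/disc from DMSO, with clotrimazole 200 µg/disc as reference. Plates held at 25 °C for 48 h, then growth-inhibition zone diameter measured in mm.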

[4] = test system: Escherichia coli; test: Antibacterial activity against Escherichia coli at 200 ug/disc after 24 hrs by agar disc-diffusion method; type: functional; settings: for zone of inhibition at 200 µg/disc: read-out: DIZ; method in brief: as §1
[5] = test system: Bacillus subtilis; test: Antibacterial activity against Bacillus subtilis at 200 ug/disc after 24 hrs by agar disc-diffusion method; type: functional; settings: for zone of inhibition at 200 µg/disc: read-out: DIZ; method in brief: as §1
[6] = test system: Staphylococcus aureus; test: Antibacterial activity against Staphylococcus aureus at 200 ug/disc after 24 hrs by agar disc-diffusion method; type: functional; settings: for zone of inhibition at 200 µg/disc: read-out: DIZ; method in brief: as §1
[7] = biological target: T1, Dihydrofolate reductase (Bos taurus, UniProt P00376); test: Inhibition of bovine liver DHFR measured every 1 min for 10 mins
T1 sequence (P00376 whole entry): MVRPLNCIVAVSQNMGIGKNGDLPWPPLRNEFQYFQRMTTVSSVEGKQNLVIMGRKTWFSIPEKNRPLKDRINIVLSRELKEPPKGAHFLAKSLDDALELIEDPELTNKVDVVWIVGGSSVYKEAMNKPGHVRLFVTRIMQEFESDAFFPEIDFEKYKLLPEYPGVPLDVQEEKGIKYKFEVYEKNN

[8] = test system: Escherichia coli; test: Antibacterial activity against Escherichia coli after 24 hrs by microdilution susceptibility method
[9] = test system: Bacillus subtilis; test: Antibacterial activity against Bacillus subtilis after 24 hrs by microdilution susceptibility method; type: functional
Method in brief: (§2)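 Microdilution in Müller-Hinton broth. Compounds dissolved in DMSO at 64 µg/mL, then twofold dilutions from 64 down to 0.125 µg/ml. Inoculum 10^6 CFU/ml. Plates held 24 h at 37 °C. MIC taken as the lowest concentration giving no visible growth by eye.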

[10] = test system: Schistosoma mansoni; test: Antischistosomal activity against Schistosoma mansoni assessed as mortality at 50 ug/ml after 24 hrs by microscopic analysis; type: functional
Method in brief: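 Adult worms, 3 male plus 3 female per well, triplicate wells. Compounds in DMSO, 0.5% DMSO as negative control, praziquantel 0.1 µg/ml as positive control. Incubated 37 °C for 24 h, then scored under a dissecting microscope. Worms motionless for at least 1 min, coiled and darkened, counted dead. Activity given as % dead worms per well.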

[11] = test system: Staphylococcus aureus; test: Antibacterial activity against Staphylococcus aureus after 24 hrs by microdilution susceptibility method; type: functional; method in brief: as §2
[12] = test system: MCF7; test: Cytotoxicity against human MCF7 cells after 48 hrs by MTT assay; type: functional; settings: MCF7, 48 h, read-out: LC50 (the source's name)
Method in brief: (§3)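 HCT116, HepG2 and MCF7 cells grown in RPMI 1640 with 1% antibiotic-antimycotic and 1% L-glutamine at 37 °C, 5% CO2, seeded at 10 x 10^3 cells/well for 24 h. Exposed in serum-free medium to 0.78–100 µM for 48 h, then MTT added for 4 h and dissolved overnight in 10% SDS.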

[13] = test system: HepG2; test: Cytotoxicity against human HepG2 cells after 48 hrs by MTT assay; type: functional; settings: HepG2, 48 h, read-out: LC50 (the source's name); method in brief: as §3
[14] = test system: HCT-116; test: Cytotoxicity against human HCT116 cells after 48 hrs by MTT assay; type: functional; settings: HCT-116, 48 h, read-out: LC50 (the source's name); method in brief: as §3
[15] = test system: Pseudomonas aeruginosa; test: Antibacterial activity against Pseudomonas aeruginosa after 24 hrs by microdilution susceptibility method; type: functional

CC(=O)N(C(C)=O)c1nc(-c2nnc(S)n2-c2ccccc2)cs1
CC50 [1]: 33.2 µM
zone of inhibition at 200 µg/disc [2]: 8 mm
zone of inhibition at 200 µg/disc [3]: 8 mm
zone of inhibition at 200 µg/disc [4]: 8 mm
zone of inhibition at 200 µg/disc [5]: 8 mm
zone of inhibition at 200 µg/disc [6]: 8 mm
IC50 [7]: 35 µM

COc1ccccc1-n1c(S)nnc1-c1csc(N(C(C)=O)C(C)=O)n1
MIC [8]: 0.8 µg/mL (≈ 2.05 µM)
MIC [9]: 4 µg/mL (≈ 10.3 µM)
zone of inhibition at 200 µg/disc [2]: 8 mm
zone of inhibition at 200 µg/disc [3]: 8 mm
zone of inhibition at 200 µg/disc [4]: 16 mm
zone of inhibition at 200 µg/disc [5]: 20 mm
zone of inhibition at 200 µg/disc [6]: 8 mm

CC(=O)N(C(C)=O)c1nc(-c2nnc(S)n2-c2ccc(Oc3ccccc3)cc2)cs1
mortality at 50 µg/mL [10]: 100%
MIC [9]: 2 µg/mL (≈ 4.43 µM)
MIC [11]: 4 µg/mL (≈ 8.86 µM)
zone of inhibition at 200 µg/disc [2]: 8 mm
zone of inhibition at 200 µg/disc [3]: 8 mm
zone of inhibition at 200 µg/disc [4]: 8 mm
zone of inhibition at 200 µg/disc [5]: 20 mm
zone of inhibition at 200 µg/disc [6]: 18 mm
IC50 [7]: 15 µM

COc1ccc(-n2c(S)nnc2-c2csc(N(C(C)=O)C(C)=O)n2)c(OC)c1
mortality at 50 µg/mL [10]: 0%
zone of inhibition at 200 µg/disc [2]: 8 mm
zone of inhibition at 200 µg/disc [3]: 8 mm
zone of inhibition at 200 µg/disc [4]: 8 mm
zone of inhibition at 200 µg/disc [5]: 8 mm
zone of inhibition at 200 µg/disc [6]: 8 mm
IC50 [7]: 8 µM

COc1cccc2c1C(=O)c1c(O)c3c(c(O)c1C2=O)C[C@@](O)(C(=O)CO)C[C@@H]3O[C@H]1C[C@H](N)[C@H](O)[C@H](C)O1 [DOXORUBICIN]
CC50 [12]: 26.1 µM
CC50 [13]: 21.4 µM
CC50 [14]: 37.7 µM
CC50 [1]: 28.3 µM

Nc1nc(-c2nnc(S)n2-c2ccc(Cl)cc2)cs1
mortality at 50 µg/mL [10]: 5%
zone of inhibition at 200 µg/disc [2]: 8 mm
zone of inhibition at 200 µg/disc [3]: 12 mm
zone of inhibition at 200 µg/disc [4]: 8 mm
zone of inhibition at 200 µg/disc [5]: 12 mm
zone of inhibition at 200 µg/disc [6]: 8 mm
IC50 [7]: 18 µM

Nc1nc(-c2nnc(S)n2-c2ccc(Oc3ccccc3)cc2)cs1
mortality at 50 µg/mL [10]: 55.6%
MIC [15]: 1 µg/mL (≈ 2.72 µM)
MIC [8]: 0.5 µg/mL (≈ 1.36 µM)
MIC [9]: 0.5 µg/mL (≈ 1.36 µM)
MIC [11]: 0.5 µg/mL (≈ 1.36 µM)
zone of inhibition at 200 µg/disc [2]: 16 mm
zone of inhibition at 200 µg/disc [3]: 14 mm
zone of inhibition at 200 µg/disc [4]: 20 mm
zone of inhibition at 200 µg/disc [5]: 32 mm
zone of inhibition at 200 µg/disc [6]: 28 mm

CC(=O)N(C(C)=O)c1nc(-c2nnc(S)n2-c2ccc(C)cc2)cs1
CC50 [12]: 23.8 µM
CC50 [13]: 18.9 µM
CC50 [1]: 25 µM
zone of inhibition at 200 µg/disc [2]: 8 mm
zone of inhibition at 200 µg/disc [3]: 8 mm
zone of inhibition at 200 µg/disc [4]: 8 mm
zone of inhibition at 200 µg/disc [5]: 8 mm
zone of inhibition at 200 µg/disc [6]: 8 mm

O=C(O)c1cn(C2CC2)c2cc(N3CCNCC3)c(F)cc2c1=O [CIPROFLOXACIN]
MIC [15]: 1 µg/mL (≈ 3.02 µM)
MIC [9]: 0.5 µg/mL (≈ 1.51 µM)
MIC [11]: 0.5 µg/mL (≈ 1.51 µM)
zone of inhibition at 200 µg/disc [2]: 36 mm
zone of inhibition at 200 µg/disc [4]: 38 mm
zone of inhibition at 200 µg/disc [5]: 35 mm
zone of inhibition at 200 µg/disc [6]: 32 mm

CN(Cc1cnc2nc(N)nc(N)c2n1)c1ccc(C(=O)N[C@@H](CCC(=O)O)C(=O)O)cc1 [METHOTREXATE]
zone of inhibition at 200 µg/disc [2]: 8 mm
zone of inhibition at 200 µg/disc [3]: 8 mm
zone of inhibition at 200 µg/disc [4]: 8 mm
zone of inhibition at 200 µg/disc [5]: 8 mm
zone of inhibition at 200 µg/disc [6]: 8 mm

COc1ccccc1-n1c(S)nnc1-c1csc(N)n1
MIC [8]: 8 µg/mL (≈ 26.2 µM)
MIC [9]: 4 µg/mL (≈ 13.1 µM)
zone of inhibition at 200 µg/disc [2]: 8 mm
zone of inhibition at 200 µg/disc [3]: 8 mm
zone of inhibition at 200 µg/disc [4]: 15 mm
zone of inhibition at 200 µg/disc [5]: 16 mm
zone of inhibition at 200 µg/disc [6]: 12 mm
IC50 [7]: 24 µM

COc1ccc(-n2c(S)nnc2-c2csc(N)n2)cc1
zone of inhibition at 200 µg/disc [2]: 8 mm
zone of inhibition at 200 µg/disc [3]: 8 mm
zone of inhibition at 200 µg/disc [4]: 8 mm
zone of inhibition at 200 µg/disc [5]: 12 mm
zone of inhibition at 200 µg/disc [6]: 8 mm
IC50 [7]: 21 µM

Clc1ccccc1C(c1ccccc1)(c1ccccc1)n1ccnc1 [CLOTRIMAZOLE]
zone of inhibition at 200 µg/disc [3]: 21 mm

COc1ccc(-n2c(S)nnc2-c2csc(N(C(C)=O)C(C)=O)n2)cc1
mortality at 50 µg/mL [10]: 6%
CC50 [1]: 35.4 µM
zone of inhibition at 200 µg/disc [2]: 8 mm
zone of inhibition at 200 µg/disc [3]: 8 mm
zone of inhibition at 200 µg/disc [4]: 8 mm
zone of inhibition at 200 µg/disc [5]: 14 mm
zone of inhibition at 200 µg/disc [6]: 12 mm
IC50 [7]: 5 µM

O=C(C1CCCCC1)N1CC(=O)N2CCc3ccccc3C2C1 (centres undefined) [PRAZIQUANTEL]
mortality at 50 µg/mL [10]: 100%

Nc1nc(-c2nnc(S)n2-c2ccccc2)cs1
mortality at 50 µg/mL [10]: 16.6%
zone of inhibition at 200 µg/disc [2]: 8 mm
zone of inhibition at 200 µg/disc [3]: 8 mm
zone of inhibition at 200 µg/disc [4]: 8 mm
zone of inhibition at 200 µg/disc [5]: 8 mm
zone of inhibition at 200 µg/disc [6]: 8 mm

CC(=O)N(C(C)=O)c1nc(-c2nnc(S)n2-c2ccc(Cl)cc2)cs1
CC50 [13]: 29.1 µM
MIC [9]: 4 µg/mL (≈ 10.2 µM)
MIC [11]: 4 µg/mL (≈ 10.2 µM)
zone of inhibition at 200 µg/disc [2]: 8 mm
zone of inhibition at 200 µg/disc [3]: 8 mm
zone of inhibition at 200 µg/disc [4]: 8 mm
zone of inhibition at 200 µg/disc [5]: 21 mm
zone of inhibition at 200 µg/disc [6]: 16 mm
IC50 [7]: 10 µM

Cc1ccc(-n2c(S)nnc2-c2csc(N)n2)cc1
mortality at 50 µg/mL [10]: 10.5%
zone of inhibition at 200 µg/disc [2]: 8 mm
zone of inhibition at 200 µg/disc [3]: 8 mm
zone of inhibition at 200 µg/disc [4]: 8 mm
zone of inhibition at 200 µg/disc [5]: 8 mm
zone of inhibition at 200 µg/disc [6]: 8 mm
IC50 [7]: 24 µM

GENTAMICIN
MIC [15]: 1 µg/mL
MIC [9]: 2 µg/mL
MIC [11]: 2 µg/mL
inhibition zone (IZ) [2]: 19 mm
inhibition zone (IZ) [4]: 20.8 mm
inhibition zone (IZ) [5]: 25 mm
inhibition zone (IZ) [6]: 26.5 mm
